Data from ChEMBL document CHEMBL1806356, “Synthesis, characterization and antimicrobial studies of some new pyrazole incorporated imidazole derivatives” (Eur J Med Chem, 2011).

Assays:
Aspergillus flavus [1] = experiment: Antifungal activity against Aspergillus flavus at 1000 ug/ml after 72 hrs by agar diffusion method; type: functional; conditions: read-out: DIZ
Summary of the method: (§1)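 Fungal spores were suspended in normal saline (one loopful in 3 mL) and lawned on agar plates. Wells were punched with a sterile cork borer and loaded with test compound in DMSO at the different concentrations. A DMSO solvent control was included. Petri dishes were prepared in triplicate and held at 25 °C for 72 h.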

Bacillus subtilis [2] = experiment: Antibacterial activity against Bacillus subtilis assessed as zone of inhibition at 500 ug/ml after 24 hrs by agar diffusion method; type: functional; conditions: read-out: IZ
Summary of the method: (§2)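 Well diffusion on Mueller-Hinton agar seeded with 24 h old bacterial cultures. Test compounds were dissolved in DMSO at 1 and 0.5 mg/mL and added to labeled wells. Plates were incubated 24 h at 37 °C. The inhibition zone around each well was measured in mm. Triplicate experiments, standard deviation calculated.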

Nannizzia gypsea [3] = experiment: Antifungal activity against Microsporum gypseum at 500 ug/ml after 72 hrs by agar diffusion method; type: functional; conditions: read-out: DIZ; summary of the method: as §1
Aspergillus niger [4] = experiment: Antifungal activity against Aspergillus niger at 1000 ug/ml after 72 hrs by agar diffusion method; type: functional; conditions: read-out: DIZ; summary of the method: as §1
Clostridium perfringens [5] = experiment: Antibacterial activity against Clostridium perfringens assessed as zone of inhibition at 500 ug/ml after 24 hrs by agar diffusion method; type: functional; conditions: read-out: IZ
Summary of the method: (§3)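 Well diffusion on Mueller-Hinton agar seeded with 24 h old cultures. Compounds dissolved in DMSO at 1 and 0.5 mg/mL and added to wells punched with a sterile cork borer, with a DMSO-only control. Plates incubated 24 h at 37 °C. Read-out was the inhibition zone in mm, run in triplicate, standard deviation calculated.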

Aspergillus niger [6] = experiment: Antifungal activity against Aspergillus niger at 500 ug/ml after 72 hrs by agar diffusion method; type: functional; conditions: read-out: DIZ; summary of the method: as §1
Aspergillus flavus [7] = experiment: Antifungal activity against Aspergillus flavus at 500 ug/ml after 72 hrs by agar diffusion method; type: functional; conditions: read-out: DIZ; summary of the method: as §1
Salmonella typhimurium [8] = experiment: Antibacterial activity against Salmonella Typhimurium assessed as zone of inhibition at 1000 ug/ml after 24 hrs by agar diffusion method; type: functional, Salmonella enterica subsp. enterica serovar Typhimurium; conditions: Salmonella enterica, read-out: IZ; summary of the method: as §2
Bacillus subtilis [9] = experiment: Antibacterial activity against Bacillus subtilis assessed as zone of inhibition at 1000 ug/ml after 24 hrs by agar diffusion method; type: functional; conditions: read-out: IZ; summary of the method: as §2
Clostridium perfringens [10] = experiment: Antibacterial activity against Clostridium perfringens assessed as zone of inhibition at 1000 ug/ml after 24 hrs by agar diffusion method; type: functional; conditions: read-out: IZ; summary of the method: as §3
Candida albicans [11] = experiment: Antifungal activity against Candida albicans at 500 ug/ml after 72 hrs by agar diffusion method; type: functional; conditions: read-out: DIZ; summary of the method: as §1
Pseudomonas aeruginosa [12] = experiment: Antibacterial activity against Pseudomonas aeruginosa ATCC 27853 assessed as zone of inhibition at 1000 ug/ml after 24 hrs by agar diffusion method; type: functional; conditions: ATCC 27853, 24 h, read-out: IZ; summary of the method: as §2
Candida albicans [13] = experiment: Antifungal activity against Candida albicans at 1000 ug/ml after 72 hrs by agar diffusion method by agar diffusion method; type: functional; conditions: read-out: DIZ; summary of the method: as §1
Escherichia coli [14] = experiment: Antibacterial activity against Escherichia coli ATCC 25922 assessed as zone of inhibition at 1000 ug/ml after 24 hrs by agar diffusion method; type: functional; conditions: ATCC 25922, 24 h, read-out: IZ; summary of the method: as §2
Trichophyton rubrum [15] = experiment: Antifungal activity against Trichophyton rubrum at 500 ug/ml after 72 hrs by agar diffusion method; type: functional; conditions: read-out: DIZ; summary of the method: as §1
Staphylococcus aureus [16] = experiment: Antibacterial activity against Staphylococcus aureus assessed as zone of inhibition at 1000 ug/ml after 24 hrs by agar diffusion method; type: functional; conditions: read-out: IZ; summary of the method: as §2
Escherichia coli [17] = experiment: Antibacterial activity against Escherichia coli ATCC 25922 assessed as zone of inhibition at 500 ug/ml after 24 hrs by agar diffusion method; type: functional; conditions: ATCC 25922, 24 h, read-out: IZ; summary of the method: as §2
Pseudomonas aeruginosa [18] = experiment: Antibacterial activity against Pseudomonas aeruginosa ATCC 27853 assessed as zone of inhibition at 500 ug/ml after 24 hrs by agar diffusion method; type: functional; conditions: ATCC 27853, 24 h, read-out: IZ; summary of the method: as §2
Nannizzia gypsea [19] = experiment: Antifungal activity against Microsporum gypseum at 1000 ug/ml after 72 hrs by agar diffusion method; type: functional; conditions: read-out: DIZ; summary of the method: as §1
Staphylococcus aureus [20] = experiment: Antibacterial activity against Staphylococcus aureus assessed as zone of inhibition at 500 ug/ml after 24 hrs by agar diffusion method; type: functional; conditions: read-out: IZ; summary of the method: as §2
Salmonella typhimurium [21] = experiment: Antibacterial activity against Salmonella Typhimurium assessed as zone of inhibition at 500 ug/ml after 24 hrs by agar diffusion method; type: functional, Salmonella enterica subsp. enterica serovar Typhimurium; conditions: Salmonella enterica, read-out: IZ; summary of the method: as §2
Trichophyton rubrum [22] = experiment: Antifungal activity against Trichophyton rubrum at 1000 ug/ml after 72 hrs by agar diffusion method; type: functional; conditions: read-out: DIZ; summary of the method: as §1

Structure (SMILES)	zone of inhibition at 1000 µg/mL (Aspergillus flavus [1])	zone of inhibition at 500 µg/mL (Bacillus subtilis [2])	zone of inhibition at 500 µg/mL (Nannizzia gypsea [3])	zone of inhibition at 1000 µg/mL (Aspergillus niger [4])	zone of inhibition at 500 µg/mL (Clostridium perfringens [5])	zone of inhibition at 500 µg/mL (Aspergillus niger [6])	zone of inhibition at 500 µg/mL (Aspergillus flavus [7])	zone of inhibition at 1000 µg/mL (Salmonella typhimurium [8])	zone of inhibition at 1000 µg/mL (Bacillus subtilis [9])	zone of inhibition at 1000 µg/mL (Clostridium perfringens [10])	zone of inhibition at 500 µg/mL (Candida albicans [11])	zone of inhibition at 1000 µg/mL (Pseudomonas aeruginosa [12])	zone of inhibition at 1000 µg/mL (Candida albicans [13])	zone of inhibition at 1000 µg/mL (Escherichia coli [14])	zone of inhibition at 500 µg/mL (Trichophyton rubrum [15])	zone of inhibition at 1000 µg/mL (Staphylococcus aureus [16])	zone of inhibition at 500 µg/mL (Escherichia coli [17])	zone of inhibition at 500 µg/mL (Pseudomonas aeruginosa [18])	zone of inhibition at 1000 µg/mL (Nannizzia gypsea [19])	zone of inhibition at 500 µg/mL (Staphylococcus aureus [20])	other results
CSc1ccc(-c2n[nH]cc2-c2nc(-c3ccc(Br)cc3)c(-c3ccc(Br)cc3)[nH]2)cc1	13 mm	4 mm	3 mm	6 mm	3 mm	5 mm	12 mm	4 mm	5 mm	4 mm	11 mm	3 mm	12 mm	3 mm	7 mm	3 mm	2 mm	2 mm	4 mm	2 mm	zone of inhibition at 500 µg/mL (Salmonella typhimurium [21]): 3 mm; zone of inhibition at 1000 µg/mL (Trichophyton rubrum [22]): 8 mm
OC(Cn1cncn1)(Cn1cncn1)c1ccc(F)cc1F [FLUCONAZOLE]	22 mm	–	14 mm	20 mm	–	18 mm	21 mm	–	–	–	21 mm	–	22 mm	–	22 mm	–	–	–	15 mm	–	zone of inhibition at 1000 µg/mL (Trichophyton rubrum [22]): 24 mm
CSc1ccc(-c2n[nH]cc2-c2nc(-c3ccccc3)c(-c3ccccc3)[nH]2)cc1	5 mm	4 mm	5 mm	10 mm	3 mm	9 mm	4 mm	4 mm	5 mm	4 mm	9 mm	5 mm	10 mm	7 mm	11 mm	4 mm	6 mm	4 mm	6 mm	3 mm	zone of inhibition at 500 µg/mL (Salmonella typhimurium [21]): 3 mm; zone of inhibition at 1000 µg/mL (Trichophyton rubrum [22]): 12 mm
Brc1ccc(-c2nc(-c3c[nH]nc3-c3ccc(-c4ccccc4)cc3)[nH]c2-c2ccc(Br)cc2)cc1	4 mm	3 mm	1 mm	3 mm	1 mm	2 mm	3 mm	3 mm	4 mm	2 mm	2 mm	2 mm	3 mm	3 mm	3 mm	2 mm	2 mm	1 mm	2 mm	1 mm	zone of inhibition at 500 µg/mL (Salmonella typhimurium [21]): 2 mm; zone of inhibition at 1000 µg/mL (Trichophyton rubrum [22]): 4 mm
c1ccc(-c2ccc(-c3n[nH]cc3-c3nc(-c4ccccc4)c(-c4ccccc4)[nH]3)cc2)cc1	9 mm	2 mm	4 mm	10 mm	1 mm	9 mm	7 mm	4 mm	3 mm	2 mm	8 mm	4 mm	9 mm	3 mm	8 mm	2 mm	2 mm	3 mm	5 mm	1 mm	zone of inhibition at 500 µg/mL (Salmonella typhimurium [21]): 3 mm; zone of inhibition at 1000 µg/mL (Trichophyton rubrum [22]): 9 mm
Clc1ccc(-c2n[nH]cc2-c2nc(-c3ccccc3)c(-c3ccccc3)[nH]2)c(Cl)c1	8 mm	5 mm	3 mm	9 mm	5 mm	7 mm	7 mm	3 mm	6 mm	6 mm	11 mm	4 mm	12 mm	10 mm	8 mm	6 mm	9 mm	3 mm	4 mm	5 mm	zone of inhibition at 500 µg/mL (Salmonella typhimurium [21]): 2 mm; zone of inhibition at 1000 µg/mL (Trichophyton rubrum [22]): 10 mm
Clc1cc(-c2n[nH]cc2-c2nc(-c3ccc(Br)cc3)c(-c3ccc(Br)cc3)[nH]2)c(Cl)s1	4 mm	1 mm	2 mm	4 mm	4 mm	3 mm	3 mm	2 mm	2 mm	5 mm	5 mm	4 mm	6 mm	4 mm	5 mm	3 mm	3 mm	3 mm	3 mm	2 mm	zone of inhibition at 500 µg/mL (Salmonella typhimurium [21]): 1 mm; zone of inhibition at 1000 µg/mL (Trichophyton rubrum [22]): 6 mm
COC(=O)/C=C1/C(=O)NC(=S)N1/N=C/c1c[nH]nc1-c1cc(Cl)sc1Cl	10 mm	7 mm	5 mm	6 mm	11 mm	5 mm	9 mm	10 mm	8 mm	12 mm	5 mm	9 mm	6 mm	9 mm	12 mm	7 mm	8 mm	8 mm	6 mm	6 mm	zone of inhibition at 500 µg/mL (Salmonella typhimurium [21]): 9 mm; zone of inhibition at 1000 µg/mL (Trichophyton rubrum [22]): 13 mm
CN[C@@H]1[C@H](O[C@H]2[C@H](O[C@H]3[C@H](O)[C@@H](O)[C@H](N=C(N)N)[C@@H](O)[C@@H]3N=C(N)N)O[C@@H](C)[C@]2(O)C=O)O[C@@H](CO)[C@H](O)[C@H]1O [STREPTOMYCIN]	–	11 mm	–	–	16 mm	–	–	18 mm	21 mm	17 mm	–	13 mm	–	16 mm	–	15 mm	10 mm	9 mm	–	10 mm	zone of inhibition at 500 µg/mL (Salmonella typhimurium [21]): 17 mm
